Screening results from PubChem.
MT1-MMP act inh: blocks activation of human MT1-MMP; HT1080 RFP-PRO-GFP cells, GFP/RFP ratio fluorescence, overnight; percent of plate control window, DMSO zero; GFP/RFP ratio change, % at 20 µM; 0.061% of 360,000 active;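 active = GFP/RFP ratio change of at least 30% with cell ATP level not reduced by more than half and red fluorescence within 50% of control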
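Assay system: RFP-PRO-GFP reporter HT1080 cells; read-out basis: GFP/RFP fluorescence ratio; benchmarks: DMSO wells and RFP-L50D-GFP cells; doses: 20 µM single dose, 1% DMSO; schedule: overnight cell settling, then overnight compound exposure, 37 °C, 5% CO2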
Rpn11 inh: blocks the human proteasome subunit Rpn11 | human 26S proteasome, Ub4-pepOG fluorescence polarization; 20S core pre-blocked with epoxomicin | inhibition, % at 20 µM | 0.59% of 360,000 active;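 active = inhibition at 20 µM, scaled to each plate's controls, above about 33%, limit read from the data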
Target sequence (O00487 whole entry, looked up): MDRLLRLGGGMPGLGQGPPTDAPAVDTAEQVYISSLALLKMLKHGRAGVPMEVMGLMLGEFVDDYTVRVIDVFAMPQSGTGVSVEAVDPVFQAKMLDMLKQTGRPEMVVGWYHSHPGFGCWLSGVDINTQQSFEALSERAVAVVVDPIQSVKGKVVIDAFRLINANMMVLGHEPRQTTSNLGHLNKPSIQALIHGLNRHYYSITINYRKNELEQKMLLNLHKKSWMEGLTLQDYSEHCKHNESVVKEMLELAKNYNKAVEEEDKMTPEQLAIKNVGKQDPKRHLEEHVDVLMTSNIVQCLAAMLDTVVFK
CSN deneddyl inh: CSN deneddylation inhibition. Purified CSN, SCF-Nedd8-OG deneddylation, fluorescence polarization. inhibition, % at 12.5 µM. 0.38% of 360,000 active. Q92905;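 active = pattern-corrected inhibition above about 35%, with an unprinted fluorescence ratio check between 0.5 and 1.5, limit read from the data, passing the limit was not always enough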
Target sequence (Q92905 whole entry, looked up, one chain of several): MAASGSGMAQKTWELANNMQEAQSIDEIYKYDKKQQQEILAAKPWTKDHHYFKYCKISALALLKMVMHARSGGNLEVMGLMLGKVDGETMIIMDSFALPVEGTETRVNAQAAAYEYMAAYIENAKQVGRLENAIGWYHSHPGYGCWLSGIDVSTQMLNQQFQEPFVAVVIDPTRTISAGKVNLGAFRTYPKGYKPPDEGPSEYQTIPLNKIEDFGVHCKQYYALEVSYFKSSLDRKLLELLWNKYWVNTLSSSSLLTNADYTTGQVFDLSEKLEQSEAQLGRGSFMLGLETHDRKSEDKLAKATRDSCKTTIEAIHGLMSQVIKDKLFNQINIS
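Assay system: purified human Csn5 enzyme expressed in HEK293T cells; measure: % inhibition; also added: SCFSkp2-Nedd8OG substrate at 10 nM final; technique: fluorescence polarization; times: reaction 90 min, room temperature; medium: Tris buffer pH 7.5, NaCl, DTT, Tween-20, trehalose, ovalbumin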
SKN-1 inh: inhibitors of C. elegans SKN-1 | C. elegans VP596 Pgst-4::GFP/RFP ratio, acrylamide-induced, 24 h | inhibition, % at 21.8 µM | 0.49% of 360,000 active;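 active = interference check ratio from 0.5 to 1.5 plus GFP to RFP signal ratio inhibition reaching or exceeding a fixed threshold, cut at about 30% in these data, passing the limit was not always enough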
SUMO1-SIM PPI: alters human SUMO1 binding to SIM partners. inhibition, % at 20 µM. SUMO1 binding to a labelled peptide, TR-FRET, 1 h. 0.33% of 360,000 active. P63165. AID 602429; in the data active = inhibition above about 37%
DNMT1 inh: blocks human DNA methyltransferase DNMT1; DNMT1 molecular beacon, Hinp1I cleavage, fluorescence; P26358; AID 588458; inhibition (reported as % activation of signal), % at 10 µM; 0.83% of 360,000 active; in the data active = inhibition above about 50%
Numbers stand for hits; - = inactive; . = no result given; ! = not confirmed by another sample. Shown are actives, neighbours in structure and some others; about 2.3% of the full set was active somewhere.

SMILES | MT1-MMP act inh | Rpn11 inh | CSN deneddyl inh | SKN-1 inh | SUMO1-SIM PPI | DNMT1 inh
COc1ccccc1C(=O)NC(=Nc1nc2ccccc2o1)NC(=O)c1ccccc1OC | - | - | - | - | 67! | -
COc1cc(C(O)c2nc(-c3cccc(C(F)(F)F)c3)cs2)ccc1F (stereo unspecified) | - | - | - | - | - | -
O=C(/C=C/Nc1ccc(F)c(Cl)c1)c1ccco1 | - | - | - | 75 | - | -
CCOC(=O)c1ccc(NC2=CC(=O)C(=O)c3ccccc32)cc1 | - | - | - | - | 41 | 56
CCCNC(=O)c1ccc2snnc2c1 | - | - | - | 36 | - | -
CCOc1ccc2nc3cc(NCc4ccc(OC)cc4)ccc3c(N)c2c1 | - | - | - | - | 110.0 | -
Cc1c(N)cccc1-n1cnnn1 | - | - | - | - | - | -
CN1CCc2c(sc(NC(=O)c3ccc4ccccc4c3)c2C(N)=O)C1 | - | . | - | - | - | -
CC(C)NC(=O)C1(C)CN(S(C)(=O)=O)CC(=O)N1C1CCCCCC1 (stereo unspecified) | - | . | - | - | - | .
COC(=O)C1(C(=O)OC)C/C=C\CCN(S(=O)(=O)c2ccccc2[N+](=O)[O-])CC1 | - | . | - | - | - | .
CC(=NNC(=S)Nc1cccc(Cl)c1)c1ccccn1 | - | - | - | 39 | - | -
COc1cc(NC(=O)c2ccc(N3CCCC3=O)cc2)cc(OC)c1 | . | - | - | - | - | -
O=C(Nc1c(Cl)cccc1Cl)Oc1cccc2cccnc12 | - | 51.2 | - | - | - | -
CC(O)(c1ccc(F)c(F)c1)c1nc(-c2cc3ccccc3o2)cs1 (stereo unspecified) | - | - | - | - | - | -
CC1(C(=O)NS(=O)(=O)Cc2ccccc2C(F)(F)F)CCN1C(=O)Cc1cccs1 (stereo unspecified) | - | - | - | - | - | -
O=C(O)c1ccc(NC2=C/C(=N/S(=O)(=O)c3cccs3)c3ccccc3C2=O)cc1 | - | - | - | - | 65.3 | 97.2
Cc1cc2cc(CNC(=O)C3CC3)ccc2n1C | - | - | - | 40 | - | -
c1ccc2c(c1)NC(c1ccncc1)n1c-2nc2ccccc21 (stereo unspecified) | - | - | - | 34 | - | -
CC1=C(C(=O)N(C)C)CC(CC(=O)NCc2cccs2)C(=O)N1Cc1ccc(C(C)(C)C)cc1 (stereo unspecified) | - | - | - | - | - | -
O=C(NCC(F)(F)F)c1[nH]c(C(F)(F)F)nc1-c1ccccc1 | - | - | - | - | - | -
N#Cc1c(N2CCCC2)nc(N)c2c(N)nc(N3CCCC3)cc12 | - | - | 55 | - | 48 | 118
CC(C)C(CCNC(=O)CN1C(=O)c2ccccc2C1=O)c1ccco1 (stereo unspecified) | - | - | - | - | - | -
CS(=O)(=O)N(CC(=O)N1CCOCC1)c1cccc(Cl)c1 | - | - | 90 | - | - | -
Nc1cccc2c(O)cc(S(=O)(=O)O)cc12 | . | - | - | - | 76 | 114
COc1ccc2cc(N3CCCC3=O)ccc2c1 | - | - | - | 40.7 | - | -
SMILES | MT1-MMP act inh | Rpn11 inh | CSN deneddyl inh | SKN-1 inh | SUMO1-SIM PPI | DNMT1 inh
CCCCNC(=O)c1ccc2nc(CC)c(N(C)Cc3cccs3)n2c1 | - | - | - | - | - | -
O=C1N/C(=C/c2ccc(N3CCOCC3)o2)C(=O)N1c1cccc(Cl)c1 | - | 65.0 | - | - | - | -
COC(=O)c1ccc(COc2cccn3c(N(C)C(=O)CCC4CCCC4)c(C)nc23)cc1 | - | - | - | - | - | -
Fc1ccc(-c2nnc(-c3ccc(F)cc3)o2)cc1 | - | - | - | 38.7 | - | -
CN1NC(c2ccccc2)NN(C)C1=O | - | - | - | - | - | -
Cc1cc(=O)oc2cc(OCC(=O)NCCCN3CCOCC3)ccc12 | - | - | - | - | 40.3 | -
O=C(Nc1ccc(Oc2ccccc2)nc1)[C@H]1O[C@@H](n2ccc(=O)[nH]c2=O)[C@H](O)[C@@H]1O | - | - | - | - | - | -
COc1cc(CNC(C)(C)CO)cc(Br)c1OCc1ccc(Cl)cc1Cl | - | - | - | - | - | -
Cc1c(C)c2ccc(OCC(=O)Nc3cccnc3)c(C)c2oc1=O | - | - | - | - | - | -
O=C(Nc1ccc2nc(-c3ccco3)c(-c3ccco3)nc2c1)NC1CC1 | - | - | - | - | 76 | 93
Cc1ccc2nc(-c3ccc(C#N)cc3)c(Cc3ccccc3C(F)(F)F)n2c1 | - | - | - | - | - | -
CCc1nc2c(OCc3cccc(OC)c3)cccn2c1N(C)C(=O)c1ccc(OC)cc1 | - | - | - | - | - | -
CCOC(=O)c1ccccc1NC(=O)Cc1ccccc1OC | - | - | - | 50 | - | -
O=c1[nH]c2ccccc2c2nc(-c3cccc(S(=O)(=O)N4CCCC4)c3)nn12 | - | - | - | - | 42 | -
COc1cc2nc(CN3CCN(S(=O)(=O)c4ccccc4)CC3)[nH]c(=O)c2cc1OC | - | - | - | - | - | -
N/C(=N\OC(=O)c1ccco1)c1cccc(Br)c1 | - | - | - | 57.2 | - | -
CC(C)(C)OC(=O)NCCc1nc(NC(=O)OCc2ccccc2)sc1C(=O)O | - | . | - | - | - | .
COC(=O)[C@]12CCCCC=C1N(Cc1ccc3c(c1)OCO3)C(=O)[C@H](CC(=O)NCCCCc1ccccc1)C2 | - | . | - | - | - | .
C/C(=N\S(=O)(=O)c1ccc(C)cc1)N(C)C | - | - | - | - | 45.0 | -
CCOC(=O)c1ccc(-n2c(CCC(=O)O)ccc2-c2ccc(F)cc2)cc1 | - | - | 42 | - | - | -
CC1N(C)c2cccc3cccc(c23)N1C | - | 71 | - | - | - | -
CC(=O)C1=C(C)OC(N)=C(C#N)C1c1ccco1 (stereo unspecified) | - | - | - | 37.1 | - | -
CC1(c2nc3ccccc3[nH]2)CCCC2=Nc3ccccc3CN21 (stereo unspecified) | - | . | - | - | - | .
CN(CC(=O)Nc1nc2ccccc2s1)S(=O)(=O)c1ccc(Cl)cc1 | - | - | - | 36 | - | -
